APP 5'UTR act: activators of APP 5'UTR luciferase reporter, primary screen, SH-SY5Y cells; SH-SY5Y APP 5'UTR luciferase reporter, luminescence; zero percent = DMSO vehicle wells; 1% of 190,000 active; activation, % at 2 µM;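 active = activation above a set limit, based on mean plus 3 SD of controls, cut at about 140% in these data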
STAT1 activator: STAT1 signaling activators, primary screen, cell-based, HTS, luciferase reporter; NIH 3T3 STAT1-luciferase reporter, IFN-gamma, luminescence; 100% = IFN-gamma alone, no compound; activation (% of control), % at 5.5 µM; 2.6% of 200,000 active; AID 932, 2007;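 active = activation above the screen-wide mean activation plus 3 SD, cut at about 130% in these data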
STAT3 inh: IL-6 driven STAT3 reporter inhibitors, primary screen, U3A cells, luciferase, luminescence, MLSCN library. IL-6 STAT3-luciferase reporter; host cell line lacks STAT1. inhibition, % at 5.5 µM. 0.89% of 190,000 active. AID 862, 2007;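 active = inhibition above the mean inhibition across all screened compounds plus 3 SD, cut at about 44% in these data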
NF-kB expr up: activators of NF-kB expression in neurons, primary screen, cell-based, HTS; AID 1239, 2008; fold change at 12.5 µM; 1.6% of 190,000 active; human neuronal cells, NF-kB reporter expression; hits give high values; in the data active = fold change above about 3.3
STAT3 activator: IL-6 driven STAT3 reporter potentiators, primary screen, U3A cells, luciferase, luminescence, MLSCN library; IL-6 STAT3-luciferase reporter; 100% = signal with IL-6 EC80 alone; activation (% of control), % at 5.6 µM; 0.91% of 190,000 active; AID 871, 2007;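 active = activation above the screen-wide mean of compound activation plus 3 SD, cut at about 130% in these data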
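Test system: STAT3-luciferase reporter U3A cells; Detection: reporter luminescence signal; Times: 1 h compound pre-exposure, 6 h IL-6 stimulation, 37 °C; Benchmarks: IL-6-only high control; Also added: IL-6 stimulus at 33 ng/mL final.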
STAT1 inh: STAT1 signaling inhibitors, primary screen, cell-based, HTS, luciferase reporter; NIH 3T3 STAT1-luciferase reporter, IFN-gamma, luminescence; inhibition, % at 5.5 µM; 0.35% of 200,000 active; AID 920, 2007;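 active = inhibition above a set limit, the mean inhibition across all tested compounds plus 3 SD, cut at about 34% in these data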
A number is an active result; . = inactive; / = no result given. Hits are enriched below; roughly 4.9% of the tested compounds scored in any of these assays.

SMILES	APP 5'UTR act	STAT1 activator	STAT3 inh	NF-kB expr up	STAT3 activator	STAT1 inh
COc1ccc(OC)c2sc(NC(=O)c3ccc(Br)s3)nc12	.	.	.	.	.	.
CCOC(=O)N1CCN(c2nc3ccccc3nc2C(C#N)S(=O)(=O)c2ccc(C)cc2)CC1 (configuration not stated)	.	.	.	.	.	.
O=C1CCC(=O)N1c1ccc(-c2nc3ccccc3s2)cc1	.	.	86	.	.	68
CS(=O)(=O)c1ccc(S(=O)CC(=O)Oc2ccc(Cl)cc2)c([N+](=O)[O-])c1 (configuration not stated)	.	.	.	.	135	.
COc1ccccc1C(=O)Nc1ccc(N2CCCCC2)cc1	167.6	139.5	.	4.94	151.2	.
Cc1ccccc1-c1nc2sc3c(c2c(=O)n1N)CCCC3	150	146	.	.	.	.
Nc1nc(-c2ccc3c(c2)CCO3)cs1	.	.	.	.	.	.
O=C(CSC1=NCCS1)Nc1ccc(F)cc1	.	.	.	.	.	.
COc1ccc(CNC(=O)c2c(C)oc3c2C(=O)c2ccccc2C3=O)cc1	.	.	.	.	.	.
Cc1ccccc1NC(=O)COC(=O)CCSc1ccccc1	.	.	.	.	.	.
N=c1c2ccccc2nnn1-c1ccc(C(F)(F)F)cc1	.	.	.	.	.	.
CCN(C(=O)COC(=O)c1[nH]c(=O)[nH]c(=O)c1N)c1ccccc1	.	.	.	.	.	.
Cc1ccc(C)c(-n2cc(CN3CCCN(C=O)CC3)c(-c3ccccc3)n2)c1	.	.	.	.	.	.
COC(=O)c1cc(OC)c(OC)cc1NC(=S)N1CCN(c2ccccn2)CC1	.	.	.	.	.	.
CC(C)=N/N=C(\c1cccc([N+](=O)[O-])c1)C12CN3CN(CN(C3)C1)C2	.	.	.	.	.	.
O=C(Nc1ccon1)c1cc2c(s1)CCCC2	164	133	.	5.6	.	.
N#Cc1ccc(N2Cc3ccccc3C2=NC(=O)c2cccnc2Cl)cc1	.	.	.	5	.	.
CC(=O)Nc1c(O)c2ccccc2[nH]c1=O	.	.	.	.	.	.
c1ccc(CSc2ccc(-c3ccco3)nn2)cc1	.	145	.	3.9	.	.
Cc1cccc(/C=C(\C(=O)C(=O)O)c2ccc3ccccc3n2)c1	.	148	.	.	.	.
CC(C)Cc1cc(C(=O)Nc2ccc3c(c2)OCO3)no1	.	132	.	.	.	.
COc1ccc2cc3cc(C(=O)NCCCN4CCc5ccccc5C4)sc3nc2c1	.	134.8	.	3.7	.	.
O=C(O)CCC(=O)NNC(=O)c1cccs1	.	.	.	.	.	.
CCOC(=O)c1cnc(SCc2ccc(C(C)(C)C)cc2)nc1N	.	.	.	.	.	.
COc1ccc(-n2c(-c3ccccc3)nnc2-c2ccc(Cl)cc2)cc1	.	.	.	.	.	.
SMILES	APP 5'UTR act	STAT1 activator	STAT3 inh	NF-kB expr up	STAT3 activator	STAT1 inh
Cc1cccc(C(=O)Nc2ccc(N3CCN(S(C)(=O)=O)CC3)cc2)c1	.	.	.	.	.	.
O=C(Oc1ccccc1/C=C\C(=O)c1cc2ccccc2o1)c1ccccc1	163.0	.	.	5.7	.	.
N#Cc1ccsc1NC(=O)CSc1ncn[nH]1	.	.	.	.	.	.
COc1ccc(C(=O)Nc2ccc([N+](=O)[O-])cn2)c(OC)c1	143	148	.	4.4	.	.
C=CCNC(=S)N/N=C(\C)c1ccccn1	.	136	.	.	.	.
Cc1cccc(C)c1NCc1n[nH]c(=S)n1-c1ccccc1	.	.	.	.	.	.
COC(=O)c1sccc1N/N=C/c1ccc(OC)c(OC)c1OC	.	129.1	.	.	.	.
COc1ccc(Nc2n[nH]c(C)c2[N+](=O)[O-])cc1	.	.	.	4.78	.	.
O=C(/C=C/c1cccs1)Nc1cccc(NC(=O)/C=C/c2cccs2)n1	.	.	.	.	.	.
Cc1ccc2nc(C(Cl)(Cl)Cl)nc(N/N=C/c3ccncc3)c2c1	.	.	.	.	.	.
